Data from ChEMBL document CHEMBL4145623, “Abietane Diterpenoids from the Roots of Clerodendrum trichotomum and Their Nitric Oxide Inhibitory Activities” (J Nat Prod, 2018).
Structures can show the parent of a compound that is named as a salt.

Tested on: RAW264.7
Assay: Antiinflammatory activity against mouse RAW264.7 cells assessed as inhibition of LPS-induced NO production pretreated for 30 mins followed by LPS stimulation measured after 24 hrs by Griess reagent based assay
Format: functional, cell-based
Conditions: not given
Method in brief: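 Supernatant mixed 1:1 with Griess reagent for 10 min, absorbance read at 540 nm. DMSO final ≤0.1%. Aminoguanidine hydrochloride served as positive control. Run in triplicate; IC50 given as mean ± SD (n = 3).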

SMILES	IC50 [µM]
CC1(C)CCC[C@]2(C)c3c(O)c4c(c(O)c3C(=O)C[C@@H]12)C[C@H](CO)O4	> 50
COC1=C2C(C)(C)CCC[C@]2(C)c2c(O)c3c(c(O)c2C1=O)C[C@H](CO)O3	35.6
CC(C)c1cc2c(c(O)c1O[C@@H]1O[C@H](CO)[C@@H](O)[C@H](O)[C@H]1O)[C@@]1(C)CC[C@H](O[C@@H]3O[C@H](CO)[C@@H](O)[C@H](O)[C@H]3O)C(C)(C)[C@@H]1CC2	> 50
CC1=C(C)[C@@H](O)C[C@@]2(C)C1=CC(=O)c1c2c(O)c2oc(C)cc2c1O	> 50
CC1=C(C)C2=CC(=O)C3=C(C(=O)[C@]4(Oc5c([C@H](C)CO)cc6c(c5O4)[C@]4(C)CCCC(C)(C)[C@H]4CC6=O)[C@@]4(O)C[C@H](C)O[C@]34O)[C@]2(C)CC1	5.6
C[C@H]1Cc2c(O)c3c(c(O)c2O1)[C@@]1(C)CCC(=O)C(C)(C)C1=C(O)C3=O [TEUVINCENONE A]	> 50
CC1=C(CO)C2=CC(=O)c3c(c(O)c4oc(C)cc4c3O)[C@@]2(C)CC1=O	> 50
CC(CO)c1cc2c(c(O)c1O[C@@H]1O[C@H](CO)[C@@H](O)[C@H](O)[C@H]1O)[C@@]1(C)CC[C@H](O)C(C)(C)[C@@H]1CC2 (some centres undefined)	> 50
C=C1C(C)=CC[C@]2(C)c3c(cc(CC(C)O)c(O[C@@H]4O[C@H](CO)[C@@H](O)[C@H](O)[C@H]4O)c3O)C(=O)C[C@@H]12 (some centres undefined)	> 50
CC1=C(C)C2=CC(=O)c3c(O)c4c(c(O)c3[C@@]2(C)CC1)O[C@@H](C)[C@@H]4O	> 50
C[C@H]1Cc2c(O)c3c(c(O)c2O1)[C@@]1(C)CCC2=C(COC2=O)C1=CC3=O	28.9
COC1=C2C(C)(C)C(=O)CC[C@]2(C)c2c(c(O)c3cc(C)oc3c2O)C1=O	31.1
CC1(C)CCC[C@@]2(C)C1=C(O)C(=O)c1c(O)c3c(c(O)c12)O[C@@H](CO)C3 [VILLOSIN C]	15.5
C[C@H]1Cc2c(O)c3c(c(O)c2O1)[C@@]1(C)CCC(=O)C(C)(C)[C@@H]1CC3=O	> 50
COC(=O)C1=C(C)C2=CC(=O)c3c(O)c4c(c(O)c3[C@@]2(C)CC1)O[C@@H](C)C4	> 50
COC1=C2C(C)(C)C(=O)CC[C@]2(C)c2c(O)c3c(c(O)c2C1=O)C[C@H](C)O3	> 50
CC1=C(C)C2=CC(=O)c3c(O)c4c(c(O)c3[C@@]2(C)CC1=O)O[C@@H](C)C4	31.4

SMILES	IC50 [µM]
C[C@H]1Cc2c(O)c3c(c(O)c2O1)[C@@]1(C)CC[C@]2(C)O[C@]2(C)C1=CC3=O	> 50
COC1=C2C(C)(C)CCC[C@]2(C)c2c(O)c3c(c(O)c2C1=O)C[C@H](C)O3	> 50
Cc1cc2c(O)c3c(c(O)c2o1)[C@@]1(C)CCC(=O)C(C)(C)[C@@H]1CC3=O	6
C[C@@]12C[C@@H]1CC[C@]1(C)c3c(O)c4c(c(O)c3C(=O)C[C@@H]21)C[C@H](CO)O4	> 50
CC1=C(C)C2=CC(=O)c3c(O)c4c(c(O)c3[C@@]2(C)CC1=O)O[C@@H](C)[C@@H]4O	38.6
CC1=C(C)[C@@H](O)C[C@@]2(C)C1=CC(=O)c1c(O)c3c(c(O)c12)O[C@@H](C)C3	6.5
CC(C)c1cc2c(c(O)c1O)[C@@]1(C)CCCC(C)(C)[C@@H]1CC2=O [DEMETHYLCRYPTOJAPONOL]	15.5
N=C(N)NN [PIMAGEDINE HYDROCHLORIDE]	26.2
CC(C)c1cc2c(c(O)c1O)[C@@]1(C)CCCC(C)(C)[C@@H]1[C@@H](O)C2=O [6-ALPHA-HYDROXYDEMETHYL-CRYPTOJAPONOL]	9.4
C=C1C2=CC(=O)c3c(O)c4c(c(O)c3[C@@]2(C)CC[C@@]1(C)O)OC(C)C4 (some centres undefined)	> 50
CC(C)c1cc2c(c(O)c1O[C@@H]1O[C@H](CO)[C@@H](O)[C@H](O)[C@H]1O)[C@@]1(C)CCC[C@](C)(C(=O)O[C@@H]3O[C@H](CO)[C@@H](O)[C@H](O)[C@H]3O)[C@@H]1CC2	> 50
CC1=C(C)C2=CC(=O)[C@@]34O[C@@]3(C(=O)c3oc(C)cc3C4=O)[C@@]2(C)CC1	10.6
COC1=C2C(C)(C)CCC[C@]2(C)c2c(c(O)c3cc(CO)oc3c2O)C1=O	16.1
Cc1cc2c(O)c3c(c(O)c2o1)[C@@]1(C)CCC(=O)C(C)(C)C1=C(O)C3=O	> 50
C[C@@H](CO)c1cc2c(c(O)c1O)[C@@]1(C)CCCC(C)(C)[C@@H]1CC2=O	> 50
CC(O)Cc1cc2c(c(O)c1O)[C@@]1(C)CCCC(C)(C)[C@@H]1CC2=O (some centres undefined)	> 50
CC1=C(C)C2=CC(=O)c3c(c(O)c4oc(C)cc4c3O)[C@@]2(C)CC1=O	> 50

Tested on: not listed separately
Assay: Cytotoxicity against mouse RAW264.7 cells assessed as cell survival at 25 uM
Format: cell-based
Conditions: read-out: Survival

SMILES	viability at 25 µM [%]
C[C@H]1Cc2c(O)c3c(c(O)c2O1)[C@@]1(C)CC[C@H](O)C(C)(C)[C@@H]1CC3=O	< 15
CC1=C(CO)CC[C@@]2(C)C1=CC(=O)c1c(O)c3c(c(O)c12)O[C@@H](C)C3	< 15
CC1=C(CO)C(=O)C[C@@]2(C)C1=CC(=O)c1c(O)c3c(c(O)c12)O[C@@H](C)C3	< 15
CC1=C(C=O)CC[C@@]2(C)C1=CC(=O)c1c(O)c3c(c(O)c12)O[C@@H](C)C3	< 15
CC1=C(C)C2=CC(=O)c3c(c(O)c4oc(C)cc4c3O)[C@@]2(C)CC1	< 15
CC1=C(C)C2=CC(=O)C3=C(C(=O)c4oc(C)cc4C3=O)[C@@]2(C)CC1	< 15
CC1=C(C)[C@H](O)C[C@@]2(C)C1=CC(=O)c1c2c(O)c2oc(C)cc2c1O	< 15
CC1=C(C)C2=CC(=O)c3c(O)c4c(c(O)c3[C@@]2(C)CC1)O[C@@H](C)C4	< 15
CC1(C)CCC[C@@]2(C)C1=CC(=O)c1c(O)c3c(c(O)c12)O[C@@H](CO)C3	< 15
CC1=C(C)[C@H](O)C[C@@]2(C)C1=CC(=O)c1c(O)c3c(c(O)c12)O[C@@H](C)C3	< 15
